Experimental data: ChEMBL document CHEMBL1275556, “High prevalence of plasmid-mediated quinolone resistance genes qnr and aac(6')-Ib-cr in clinical isolates of Enterobacteriaceae from nine teaching hospitals in China” (2008)

Legend:
Klebsiella pneumoniae [1] = assay: Antimicrobial activity against aac(6')-Ib-cr-positive Klebsiella pneumoniae WH99 harboring wild-type GyrA, ParC, GyrB and qnrB genes by agar dilution method; type: functional
Summary of the method: (§1)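 MICs were determined on clinical isolates by CLSI agar dilution (M7-A7) and interpreted against CLSI M100-S17 breakpoints.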

Citrobacter freundii [2] = assay: Antimicrobial activity against aac(6')-Ib-cr-positive Citrobacter freundii JN1T by agar dilution method; type: functional
Summary of the method: (§2)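 MICs were determined by the CLSI agar dilution method (M7-A7) and interpreted against CLSI M100-S17 breakpoints.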

Enterobacter cloacae [3] = assay: Antimicrobial activity against aac(6')-Ib-cr-negative Enterobacter cloacae GZ47T harboring qnrB gene by agar dilution method; type: functional
Enterobacter cloacae [4] = assay: Antimicrobial activity against aac(6')-Ib-cr-positive Enterobacter cloacae FJ63T harboring qnrS gene by agar dilution method; type: functional
Escherichia coli [5] = assay: Antimicrobial activity against aac(6')-Ib-cr-positive Escherichia coli FJ3 harboring GyrA S83L, ParC S80R mutant, wild-type GyrB and qnrB genes by agar dilution method; type: functional; summary of the method: as §2
Citrobacter freundii [6] = assay: Antimicrobial activity against aac(6')-Ib-cr-positive Citrobacter freundii TJ15T harboring wild-type GyrA, ParC, GyrB genes by agar dilution method; type: functional; summary of the method: as §2
Citrobacter freundii [7] = assay: Antimicrobial activity against aac(6')-Ib-cr-positive Citrobacter freundii JS33 harboring GyrA T83I mutant, wild-type ParC, GyrB, qnrA and qnrB genes by agar dilution method; type: functional; summary of the method: as §2
Citrobacter freundii [8] = assay: Antimicrobial activity against aac(6')-Ib-cr-positive Citrobacter freundii JN1 harboring GyrA T83I, ParC S80I mutant, wild-type GyrB and qnrA genes by agar dilution method; type: functional; summary of the method: as §2
Enterobacter cloacae [9] = assay: Antimicrobial activity against aac(6')-Ib-cr-negative Enterobacter cloacae SH39 harboring GyrA S83I, ParC S80I mutant, wild-type GyrB and qnrA genes by agar dilution method; type: functional
Klebsiella pneumoniae [10] = assay: Antimicrobial activity against aac(6')-Ib-cr-positive Klebsiella pneumoniae JN41T harboring qnrB gene by agar dilution method; type: functional
Summary of the method: (§3)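 Transconjugants were made by conjugating a qnr/aac(6')-Ib-cr donor with azide-resistant E. coli J53. Selection used Trypticase soy agar with sodium azide 150 µg/ml and sulfamethoxazole 180 µg/ml. […] MICs were read by CLSI agar dilution (M7-A7) and interpreted per M100-S17.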

Enterobacter cloacae [11] = assay: Antimicrobial activity against aac(6')-Ib-cr-negative Enterobacter cloacae WH42T harboring qnrA gene by agar dilution method; type: functional
Klebsiella pneumoniae [12] = assay: Antimicrobial activity against aac(6')-Ib-cr-positive Klebsiella pneumoniae SY26T harboring wild-type GyrA, ParC, GyrB and qnrB genes by agar dilution method; type: functional
Summary of the method: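 Transconjugants were made by conjugating a qnr/aac(6')-Ib-cr donor with azide-resistant E. coli J53. MICs were read by CLSI agar dilution (M7-A7) and interpreted per M100-S17.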

Escherichia coli [13] = assay: Antimicrobial activity against aac(6')-Ib-cr-negative Escherichia coli PU12T harboring wild-type GyrA, GyrB, ParC and qnrS genes by agar dilution method; type: functional; summary of the method: as §2
Enterobacter cloacae [14] = assay: Antimicrobial activity against aac(6')-Ib-cr-negative Enterobacter cloacae FJ61 harboring GyrA S83I, GyrA D87A, ParC S80I mutant, wild-type GyrB and qnrS genes by agar dilution method; type: functional
Enterobacter cloacae [15] = assay: Antimicrobial activity against aac(6')-Ib-cr-negative Enterobacter cloacae GZ47 harboring qnrB and qnrS genes by agar dilution method; type: functional
Enterobacter cloacae [16] = assay: Antimicrobial activity against aac(6')-Ib-cr-negative Enterobacter cloacae SH39T harboring qnrA gene by agar dilution method; type: functional
Enterobacter cloacae [17] = assay: Antimicrobial activity against aac(6')-Ib-cr-negative Enterobacter cloacae FJ67T harboring qnrS gene by agar dilution method; type: functional
Enterobacter cloacae [18] = assay: Antimicrobial activity against aac(6')-Ib-cr-negative Enterobacter cloacae WH42 harboring wild-type GyrA, ParC, GyrB and qnrA genes by agar dilution method; type: functional
Enterobacter cloacae [19] = assay: Antimicrobial activity against aac(6')-Ib-cr-positive Enterobacter cloacae FJ63 harboring GyrA S83I, GyrA D87A, ParC S80I mutant, wild-type GyrB and qnrS genes by agar dilution method; type: functional
Citrobacter freundii [20] = assay: Antimicrobial activity against aac(6')-Ib-cr-negative Citrobacter freundii JN64T harboring qnrA gene by agar dilution method; type: functional; summary of the method: as §2
Enterobacter cloacae [21] = assay: Antimicrobial activity against aac(6')-Ib-cr-negative Enterobacter cloacae GZ51 harboring qnrA gene by agar dilution method; type: functional
Escherichia coli [22] = assay: Antimicrobial activity against aac(6')-Ib-cr-negative Escherichia coli PU12 harboring GyrA S83L mutant, wild-type GyrB, ParC and qnrS genes by agar dilution method; type: functional; summary of the method: as §2
Klebsiella pneumoniae [23] = assay: Antimicrobial activity against aac(6')-Ib-cr-positive Klebsiella pneumoniae GZ40T harboring qnrB gene by agar dilution method
Klebsiella pneumoniae [24] = assay: Antimicrobial activity against aac(6')-Ib-cr-negative Klebsiella pneumoniae SY22 harboring GyrA S83I, ParC S80I mutant, wild-type GyrB and qnrS genes by agar dilution method; type: functional; summary of the method: as §2
Klebsiella pneumoniae [25] = assay: Antimicrobial activity against aac(6')-Ib-cr-positive Klebsiella pneumoniae GZ40 harboring GyrA S83I, ParC S80I mutant, wild-type GyrB and qnrB genes by agar dilution method; type: functional; summary of the method: as §2
Citrobacter freundii [26] = assay: Antimicrobial activity against aac(6')-Ib-cr-positive Citrobacter freundii TJ15 harboring GyrA T83I, ParC S80I mutant, wild-type GyrB, qnrB genes by agar dilution method; type: functional; summary of the method: as §2
Klebsiella pneumoniae [27] = assay: Antimicrobial activity against aac(6')-Ib-cr-positive Klebsiella pneumoniae SY26 harboring GyrA S83I, ParC S80I mutant, wild-type GyrB and qnrB genes by agar dilution method; type: functional; summary of the method: as §1
Klebsiella pneumoniae [28] = assay: Antimicrobial activity against aac(6')-Ib-cr-negative Klebsiella pneumoniae SY22T harboring qnrS gene by agar dilution method; type: functional; summary of the method: as §2
Citrobacter freundii [29] = assay: Antimicrobial activity against aac(6')-Ib-cr-positive Citrobacter freundii JS33T harboring qnrA gene by agar dilution method; type: functional; summary of the method: as §2
Klebsiella pneumoniae [30] = assay: Antimicrobial activity against aac(6')-Ib-cr-positive Klebsiella pneumoniae JN41 harboring GyrA S83I, ParC S80I mutant, wild-type GyrB and qnrB genes by agar dilution method; type: functional; summary of the method: as §1
Escherichia coli [31] = assay: Antimicrobial activity against aac(6')-Ib-cr-positive Escherichia coli FJ3T harboring wild-type GyrA, ParC, GyrB and qnrB genes by agar dilution method
Citrobacter freundii [32] = assay: Antimicrobial activity against aac(6')-Ib-cr-positive Citrobacter freundii PU55T harboring wild-type GyrA, ParC, GyrB and qnrA genes by agar dilution method
Enterobacter cloacae [33] = assay: Antimicrobial activity against aac(6')-Ib-cr-negative Enterobacter cloacae FJ61T harboring qnrS gene by agar dilution method; type: functional
Klebsiella pneumoniae [34] = assay: Antimicrobial activity against aac(6')-Ib-cr-positive Klebsiella pneumoniae JN132 harboring GyrA S83I, ParC S80I mutant, wild-type GyrB and qnrB genes by agar dilution method; type: functional; summary of the method: as §1
Citrobacter freundii [35] = assay: Antimicrobial activity against aac(6')-Ib-cr-positive Citrobacter freundii PU55 harboring GyrA T83I, ParC S80I mutant, wild-type GyrB, qnrA genes by agar dilution method; type: functional; summary of the method: as §2
Klebsiella pneumoniae [36] = assay: Antimicrobial activity against aac(6')-Ib-cr-positive Klebsiella pneumoniae WH99T harboring qnrB gene by agar dilution method; type: functional; summary of the method: as §3
Klebsiella pneumoniae [37] = assay: Antimicrobial activity against aac(6')-Ib-cr-positive Klebsiella pneumoniae JN132T harboring qnrB gene by agar dilution method; type: functional; summary of the method: as §3
Escherichia coli [38] = assay: Antimicrobial activity against Escherichia coli J53 harboring wild-type GyrA, ParC, GyrB genes by agar dilution method
Citrobacter freundii [39] = assay: Antimicrobial activity against aac(6')-Ib-cr-negative Citrobacter freundii JN64 harboring GyrA T83I, wild-type ParC, GyrB and qnrA genes by agar dilution method; type: functional; summary of the method: as §2
Enterobacter cloacae [40] = assay: Antimicrobial activity against aac(6')-Ib-cr-negative Enterobacter cloacae FJ67 harboring […] and qnrS genes by agar dilution method; type: functional
Enterobacter cloacae [41] = assay: Antimicrobial activity against aac(6')-Ib-cr-negative Enterobacter cloacae GZ51T harboring qnrA gene by agar dilution method; type: functional

Measured: MIC

Cc1cc(NS(=O)(=O)c2ccc(N)cc2)no1 [SULFAMETHOXAZOLE]
64 µg/mL: Klebsiella pneumoniae [24]
256 µg/mL: Enterobacter cloacae [3] | Citrobacter freundii [8] | Enterobacter cloacae [16]
16 µg/mL: Enterobacter cloacae [14] | Klebsiella pneumoniae [28] | Enterobacter cloacae [33] | Escherichia coli [38]
32 µg/mL: Citrobacter freundii [2]
> 256 µg/mL: all other assays above
